Assay outcomes deposited in PubChem by Broad Institute.
Most compounds without a hit are left out; they make up all but 2.9% or so of the library.
E-sel inducer: induces E-selectin expression in human endothelial cells. HUVEC E-selectin immunofluorescence imaging; normalized: neutral wells 0, TNF-alpha wells 100. 260,000 compounds, 0.37% hits. activation, % at 7.58 µM;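 active = mean E-selectin-positive cell signal at least 10% of the positive control, reached in at least 60% of replicates, without over 20% cell loss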
Target sequence (P16581 whole entry, looked up): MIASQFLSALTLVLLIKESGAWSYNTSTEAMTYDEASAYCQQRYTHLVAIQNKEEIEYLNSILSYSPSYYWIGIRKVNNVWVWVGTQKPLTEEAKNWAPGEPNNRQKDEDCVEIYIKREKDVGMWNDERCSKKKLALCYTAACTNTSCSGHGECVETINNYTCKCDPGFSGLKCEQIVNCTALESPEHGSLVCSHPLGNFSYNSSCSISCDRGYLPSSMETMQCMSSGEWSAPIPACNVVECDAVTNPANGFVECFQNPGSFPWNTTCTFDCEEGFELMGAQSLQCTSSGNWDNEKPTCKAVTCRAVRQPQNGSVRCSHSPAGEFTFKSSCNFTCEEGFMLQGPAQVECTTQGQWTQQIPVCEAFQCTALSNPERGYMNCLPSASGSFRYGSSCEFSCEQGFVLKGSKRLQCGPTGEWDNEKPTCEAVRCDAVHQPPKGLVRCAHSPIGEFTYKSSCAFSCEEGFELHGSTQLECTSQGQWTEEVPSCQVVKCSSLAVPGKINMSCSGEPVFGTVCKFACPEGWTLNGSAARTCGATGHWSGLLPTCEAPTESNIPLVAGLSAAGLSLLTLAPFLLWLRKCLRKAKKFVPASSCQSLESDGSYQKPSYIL
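Test system: HUVEC; input: 3,000 HUVEC/well; measured by: immunofluorescence imaging; read-out: % PE-positive cells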
SIRT5 block: blocks human SIRT5 desuccinylation of peptide. Purified SirT5, succinyl-peptide AMC, trypsin-coupled fluorescence. AID 652115. 330,000 compounds, 1.1% hits. Q9NXA8. inhibition, % at 15 µM; in the data active = inhibition above about 15%
DENV2 CPE rescue: inhibitors of DENV2 cytopathic effect; AID 651640; 350,000 compounds, 1.7% hits; DENV2-infected cells, cytopathic effect rescue, plate reader; CPE inhibition, % at 9.99 µM; in the data active = CPE inhibition above about 20%, passing the limit was not always enough; tested in BHK-21 cells
Each line names hits and unclear results; the compound was inactive in the other large screens.

Cc1n[nH]c(=O)n(N=Cc2c[nH]c3ccccc23)c1=O	none (no result: SIRT5 block)
O=C(O)c1cc(NC(=O)c2cccc(C(=O)Nc3cc(C(=O)O)cc(C(=O)O)c3)c2)cc(C(=O)O)c1	none (no result: E-sel inducer)
CN(CC(=O)Nc1ccc(F)c(F)c1F)c1ncnc2sccc12	DENV2 CPE rescue 30.6 (no result: E-sel inducer)
COc1ccccc1S(=O)(=O)N(C)C[C@@H]1Oc2cc(C#CCC(C)C)ccc2S(=O)(=O)N([C@@H](C)CO)C[C@@H]1C	SIRT5 block 27.8 (no result: E-sel inducer)
C[C@@H]1CN([C@@H](C)CO)C(=O)c2cc(NS(=O)(=O)c3ccc(Cl)cc3)ccc2O[C@@H]1CN(C)Cc1ccc(Cl)c(Cl)c1	none
O=C(C[C@@H]1C=C[C@@H](NC(=O)Cc2ccccn2)[C@@H](CO)O1)NCCCN1CCOCC1	none
O=C(COC(=O)CN1C(=O)NC2(CCCC2)C1=O)Nc1ccc(C(F)(F)F)cc1[N+](=O)[O-]	DENV2 CPE rescue 32 (no result: E-sel inducer)
O=C(C[C@H]1CC[C@H](NS(=O)(=O)c2cccc(F)c2)[C@H](CO)O1)N1CCCCC1	none
COc1cccc(-c2ncc3ccccc3c2COC(=O)c2cccs2)c1	DENV2 CPE rescue inconclusive
O=C(c1ccc(COc2ccc(Cl)cc2)cc1)N1CCCCC1	none (no result: E-sel inducer)
CCN(CC(=O)Nc1c(F)cccc1F)C(=O)c1cc(C)nc2ccccc12	none
COc1ccc([Si](C)(C)[C@H]2[C@H](CCO)O[C@@]3(C(=O)N(Cc4ccccc4)c4ccc(N5CCOC5=O)cc43)[C@@H]2C)cc1	DENV2 CPE rescue 20.5 (no result: E-sel inducer)
COCC(=O)N1CC2(CCN(C(C)=O)CC2)c2c([nH]c3cc(OC)ccc23)[C@H]1CO	none (no result: SIRT5 block)
CCOC(=O)C1CCN(C(=O)c2cn(CCOC)c(=O)c3c2c2ccccc2n3C)CC1	none (no result: E-sel inducer)
CCCCCCN1C[C@H](O)[C@@H](n2cc(COC(=O)c3ccccc3)nn2)C[C@@H]1c1ccc(Cl)cc1	SIRT5 block 15
c1ccc2c(c1)ncn2-c1ccc(-c2ccnc3ncnn23)cc1	none
C[C@@H]1CN([C@@H](C)CO)C(=O)Cc2cc(NC(=O)Nc3ccc(F)cc3)ccc2O[C@H]1CN(C)Cc1ccc(C(=O)O)cc1	E-sel inducer 55
COc1cccc(CNC(=O)CCC(=O)N2CC(C)Oc3ccccc32)c1OC (configuration not stated)	none (no result: E-sel inducer)
COc1ccc(-c2cc(C(=O)OCC(=O)c3c(N)n(C)c(=O)n(C)c3=O)c3ccccc3n2)cc1	none
COc1cc(CCCN2C(=S)NC[C@@H]2c2ccccc2)cc(OC)c1OC	DENV2 CPE rescue 25 (no result: SIRT5 block)
C[C@H]1CN([C@@H](C)CO)C(=O)Cc2cc(NC(=O)CCN3CCOCC3)ccc2O[C@H]1CN(C)S(C)(=O)=O	none
Cc1ccc(/C=N/NC(=O)c2ccccn2)o1	none (no result: E-sel inducer, DENV2 CPE rescue)
Cc1cc(OCc2nnc(SC(C)C(=O)O)n2Cc2ccccc2)ccc1Cl (configuration not stated)	SIRT5 block 23.7 (no result: E-sel inducer)
CN(C(=O)c1cccc(NC(=O)Cc2ccc(NC(=O)C3CCN(C(=O)C4CCCC4)CC3)cc2)c1)C1CCC1	none
COc1ccc(NC(=O)Nc2ccc3c(c2)C(=O)N([C@@H](C)CO)C[C@H](C)[C@@H](CN(C)C(=O)Nc2ccc(F)cc2)OCCCC[C@H](C)O3)cc1	SIRT5 block 17
CC(C)NC(=S)NC1(C)CCS(=O)(=O)C1 (configuration not stated)	none (no result: SIRT5 block, DENV2 CPE rescue)
CCN(C[C@H]1N[C@@](CC)(C(=O)OC)[C@H]2C(=O)N(C)C(=O)[C@@H]12)S(=O)(=O)c1ccc(-c2ccccc2)cc1	none (no result: E-sel inducer)
O=C(O)C[C@@H]1C[C@H]2c3cc(NC(=O)Nc4ccc(F)cc4)ccc3O[C@H]2[C@@H](CO)O1	none
CN(C)S(=O)(=O)c1cccc2c1C(=O)c1ccccc1C2=O	DENV2 CPE rescue 23.4 (no result: E-sel inducer)
CCC(C)C(CO)NCCCn1cnc(C(=O)Nc2ccc(C)c(C)c2)n1 (configuration not stated)	DENV2 CPE rescue 59 (no result: SIRT5 block)
COc1ccc(S(=O)(=O)N(C)C[C@H]2Oc3cc(C#CC4CCCC4)ccc3S(=O)(=O)N([C@H](C)CO)C[C@@H]2C)cc1	SIRT5 block 15.1
Cc1ccc(S(=O)(=O)N2CCOCC2)cc1C(=O)OCC(=O)N1CCCC1=O	none (no result: SIRT5 block)
CC(C)NC(=O)Nc1ccc2c(c1)C(=O)N([C@@H](C)CO)C[C@@H](C)[C@H](CN(C)Cc1ccc(C(F)(F)F)cc1)O2	E-sel inducer 38
O=C(N1CCCCCC1)n1c(Cc2ccccc2)nc2ccccc21	none (no result: SIRT5 block, DENV2 CPE rescue)
CC1(C)OC(=O)C2=C(CC(CCc3ccccc3)OC2CCc2ccccc2)O1 (configuration not stated)	none
C[C@H](CO)N1C[C@H](C)[C@H](CN(C)S(C)(=O)=O)Oc2ccc(NC(=O)CCC(F)(F)F)cc2C1=O	none
COc1cccc(-c2nnc(NC(=O)c3cccc(F)c3)o2)c1	DENV2 CPE rescue inconclusive
COc1ccc(CN(C)C[C@@H]2Oc3ccc(NC(=O)Nc4ccc(C(F)(F)F)cc4)cc3C(=O)N([C@H](C)CO)C[C@@H]2C)cc1	DENV2 CPE rescue 28.6
COc1ccc(C(=O)/C=C/C(=O)N(Cc2ccccc2OC)C(C(=O)NC2CCCCC2)c2ccncc2)c(O)c1 (configuration not stated)	none (no result: SIRT5 block, DENV2 CPE rescue)
CCC(=O)Nc1ccc2c(c1)OC[C@@H](C)N(Cc1ccc(-c3ccccn3)cc1)C[C@@H](C)[C@H](OC)CN(C)C2=O	none (no result: SIRT5 block)
CN1c2ccc(-c3cccc(F)c3)cc2[C@H]2[C@H](CCN2C(=O)c2cccc(F)c2)[C@@H]1CO	none
CC(=O)c1ccc(N2CCN(C(=S)Nc3ccc(Cl)c(Cl)c3)CC2)cc1	DENV2 CPE rescue 53.3 (no result: E-sel inducer)
O=C(Nc1nccs1)C(c1ccccc1)N1CCCC1 (configuration not stated)	none (no result: DENV2 CPE rescue)
CCOc1cc(/C=N/NC(=O)c2cccnc2)ccc1O	none (no result: E-sel inducer)
c1ccc(-c2cn(C[C@H]3CC[C@@H]([C@@H]4CC[C@H](Cn5cc(-c6ccccn6)nn5)O4)O3)nn2)nc1	none (no result: SIRT5 block)
CCN(C(=O)c1cc2c(=O)n3ccccc3nc2s1)C1CCCCC1	none
COc1ccc(Nc2nc(NCc3cccs3)nc3ccsc23)cc1OC	none (no result: SIRT5 block)
C[C@@H]1CCCCO[C@@H](CN(C)S(C)(=O)=O)[C@@H](C)CN([C@H](C)CO)C(=O)c2cc(NC(=O)CCC(F)(F)F)ccc2O1	none (no result: SIRT5 block, DENV2 CPE rescue)
CC1(NC(=O)c2ccccc2)CCN(CCc2cccs2)C1=O (configuration not stated)	none (no result: SIRT5 block)
COc1ccc(C(=O)/C=C/C(=O)N(Cc2ccccc2)C(C(=O)NC2CCCCC2)c2ccncc2)c(O)c1 (configuration not stated)	DENV2 CPE rescue 41 (no result: E-sel inducer)
Cc1nn2c(N3CCN(C)CC3)cc(C(C)(C)C)nc2c1-c1ccccc1	SIRT5 block 15.4 (no result: E-sel inducer)
Cc1ccc(C)c(S(=O)(=O)N(C)c2ccc(OC(=O)CN3C(=O)NC4(CCCC4)C3=O)cc2)c1	none
CC[C@@]1(C(=O)OC)N[C@H](CN(C)C(=O)C2CCCCC2)[C@@H]2C(=O)N(C)C(=O)[C@@H]21	DENV2 CPE rescue inconclusive
CCC[C@H]1CC(=O)C=C(c2ccc(OC)cc2)ON1C(=O)OC(C)(C)C	DENV2 CPE rescue 57
CCn1cc(/C=C/C(=O)Nc2ccn(Cc3c(F)c(F)c(F)c(F)c3F)n2)cn1	none
O=C([C@@H]1[C@@H](CO)[C@@H]2Cn3c(ccc(C4=CCCC4)c3=O)[C@H]1N2Cc1nccs1)N1CCCCC1	none
